Among the data in PubChem BioAssay AID977616 (Broad Institute, 2014) are AC50 and activity change, negative = cytotoxicity values, retold here.

The structures appear in SMILES notation. Calls of active or inactive are those of the source.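 How the source made its calls: active means falling-signal curve whose AC50 is at most twice the highest valid dose tested; inconclusive means flat fit showing 30 to 70% signal loss, or poor fit; inactive means the rest, including opposite-direction effects.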

Test [1] deals with HepG2 viability, CellTiter-Glo ATP luminescence, 72 h. The experiment in a line: viability loss in hepatoma cells – cell-based, CellTiter-Glo luminescence, dry powder, set 14, cytotoxicity control, dose response (AID 977616). The procedure, abridged: (§1)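 Medium – DMEM growth medium with 10% FBS · System – wild-type HepG2 cells · Input – 2000 HepG2 cells per well · Timing – seeding 24 h pre-dose, 72 h exposure, 37 °C, 5% CO2 · Doses – compound tested at multiple concentrations (dose series) · Signal – CellTiter-Glo ATP luminescence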

Assay in test [2]: as above
The settings on record: HepG2 viability, CellTiter-Glo ATP luminescence, 72 h. The essentials:
as §1

For `C[C@H](O)C#Cc1ccc2c(c1)O[C@H](CN(C)Cc1ccc(-c3ccccc3)cc1)[C@@H](C)CN([C@@H](C)CO)S2(=O)=O`, the AC50 in test [1] was 4.56 µM. As for `C[C@H]1CN([C@@H](C)CO)S(=O)(=O)c2ccc(Br)cc2O[C@H]1CN(C)Cc1ccc(-c2ccccc2)cc1`, the activity change, negative = cytotoxicity in test [2] (at 26 µM (top of the series)) is 14.1% (inactive). Take `CNC[C@@H]1Oc2cc(Br)ccc2S(=O)(=O)N([C@@H](C)CO)C[C@@H]1C`: the activity change, negative = cytotoxicity in test [2] (at 26 µM (top of the series)) was -25.9% (inactive). For the molecule `Cc1cccc(-c2ccc(CN(C)C[C@@H]3Oc4cc(C#C[C@@H](C)O)ccc4S(=O)(=O)N([C@@H](C)CO)C[C@@H]3C)cc2)c1`, in test [1], the AC50 was 23.1 µM. `COc1ccc(-c2ccc(CN(C)C[C@@H]3Oc4cc(C#C[C@@H](C)O)ccc4S(=O)(=O)N([C@@H](C)CO)C[C@@H]3C)cc2)cc1`: the AC50 in test [1] is 20.2 µM. `C[C@H](O)C#Cc1ccc2c(c1)O[C@@H](CN(C)Cc1ccc(-c3ccccc3)cc1)[C@H](C)CN([C@H](C)CO)S2(=O)=O`: the AC50 in test [1] was 19.2 µM.

Regarding `COc1ccccc1-c1ccc(CN(C)C[C@@H]2Oc3cc(C#C[C@@H](C)O)ccc3S(=O)(=O)N([C@@H](C)CO)C[C@@H]2C)cc1`, the AC50 in test [1] is 20.4 µM. Regarding `CO[C@H]1CN(C)C(=O)c2ccc(NC(=O)c3ccc(F)cc3)cc2OC[C@H](C)N(C(=O)c2ccc(F)cc2)C[C@@H]1C`, the activity change, negative = cytotoxicity in test [2] (at 26 µM (top of the series)) is 11.6% (inactive). As for `C[C@@H](O)C#Cc1ccc2c(c1)O[C@@H](CN(C)S(=O)(=O)c1ccc(-c3ccccc3)cc1)[C@@H](C)CN([C@@H](C)CO)S2(=O)=O`, in test [2] (at 26 µM (top of the series)), the activity change, negative = cytotoxicity is -8.38% (inactive).

As for `C[C@@H](O)C#Cc1ccc2c(c1)O[C@@H](CN(C)Cc1ccc(-c3ccccc3Cl)cc1)[C@@H](C)CN([C@@H](C)CO)S2(=O)=O`, the AC50 in test [1] is 25.9 µM.

With `C[C@@H]1CN([C@@H](C)CO)S(=O)(=O)c2ccc(C#C[C@@H](C)O)cc2O[C@H]1CN(C)Cc1ccc(-c2ccccc2)cc1`, in test [1], the AC50 was 17.8 µM. On to `C[C@H]1CN([C@@H](C)CO)S(=O)(=O)c2ccc(-c3ccc(O)cc3)cc2O[C@H]1CN(C)Cc1ccc(-c2ccccc2)cc1`, for which the AC50 in test [1] was > 52 µM (inactive). For the molecule `C[C@@H](O)C#Cc1ccc2c(c1)O[C@@H](CN(C)Cc1ccncc1)[C@@H](C)CN([C@@H](C)CO)S2(=O)=O`, the activity change, negative = cytotoxicity in test [2] (at 26 µM (top of the series)) is -6.07% (inactive). With `C[C@@H](O)C#Cc1ccc2c(c1)O[C@@H](CN(C)Cc1ccc(-c3cccc(Cl)c3)cc1)[C@@H](C)CN([C@@H](C)CO)S2(=O)=O`, the AC50 in test [1] is 25.4 µM. Take `C[C@H](O)C#Cc1ccc2c(c1)O[C@H](CN(C)Cc1ccc(-c3ccccc3)cc1)[C@H](C)CN([C@@H](C)CO)S2(=O)=O`: the activity change, negative = cytotoxicity in test [2] (at 26 µM (top of the series)) is -13.4% (inactive).

Regarding `C[C@@H](O)C#Cc1ccc2c(c1)O[C@@H](CN(C)Cc1cccnc1)[C@@H](C)CN([C@@H](C)CO)S2(=O)=O`, the activity change, negative = cytotoxicity in test [2] (at 26 µM (top of the series)) was 2.57% (inactive).

On to `C[C@@H]1CN([C@H](C)CO)S(=O)(=O)c2ccc(C#C[C@@H](C)O)cc2O[C@@H]1CN(C)Cc1ccc(-c2ccccc2)cc1`, for which, in test [2] (at 26 µM (top of the series)), the activity change, negative = cytotoxicity is -8.68% (inactive). `C[C@H](CO)N1C[C@H](C)[C@H](CN(C)Cc2ccc(-c3ccccc3)cc2)Oc2cc(C#C[C@@H](C)O)ccc2S1(=O)=O`: the activity change, negative = cytotoxicity in test [2] (at 26 µM (top of the series)) is 0.52% (inactive).

In the case of `C[C@@H](O)C#Cc1ccc2c(c1)O[C@@H](CN(C)Cc1ccc(-c3ccc(Cl)cc3)cc1)[C@@H](C)CN([C@@H](C)CO)S2(=O)=O`, the AC50 in test [1] is 21.6 µM. As to `C[C@H](O)C#Cc1ccc2c(c1)O[C@@H](CN(C)Cc1ccc(-c3ccccc3)cc1)[C@@H](C)CN([C@H](C)CO)S2(=O)=O`, in test [2] (at 12 µM (top of the series)), the activity change, negative = cytotoxicity is -7.08% (inactive). In the case of `C[C@@H](O)C#Cc1ccc2c(c1)O[C@H](CN(C)Cc1ccc(-c3ccccc3)cc1)[C@@H](C)CN([C@@H](C)CO)S2(=O)=O`, the AC50 in test [1] is 20 µM. As to `COc1cccc(-c2ccc(CN(C)C[C@@H]3Oc4cc(C#C[C@@H](C)O)ccc4S(=O)(=O)N([C@@H](C)CO)C[C@@H]3C)cc2)c1`, in test [1], the AC50 is 22.5 µM.

As for `C[C@H](O)C#Cc1ccc2c(c1)O[C@@H](CN(C)Cc1ccc(-c3ccccc3)cc1)[C@@H](C)CN([C@@H](C)CO)S2(=O)=O`, in test [1], the AC50 was > 52 µM (inactive). In the case of `C[C@H](O)C#Cc1ccc2c(c1)O[C@@H](CN(C)Cc1ccc(-c3ccccc3)cc1)[C@H](C)CN([C@@H](C)CO)S2(=O)=O`, in test [1], the AC50 was 19.7 µM. As for `C[C@H](O)C#Cc1ccc2c(c1)O[C@H](CN(C)Cc1ccc(-c3ccccc3)cc1)[C@@H](C)CN([C@H](C)CO)S2(=O)=O`, the AC50 in test [1] is 21.2 µM.
